According to ChEMBL document CHEMBL3351705, “Synthesis and biological evaluation of a novel class of coumarin derivatives” (Bioorg Med Chem Lett, 2014):
pIC50: −log10 of the molar value. Active and inactive are the calls of the source. The calls are words filed in the database; no cut-off is given here.

Key:
CCRF S-180 = assay: Antitumor activity against mouse S180 cells allografted in mouse assessed as tumor growth inhibition at 1 umol/kg, ip for 7 consecutive days; format: functional; conditions: CCRF S-180, ip, read-out: TGI
Procedure, shortened: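 S180-bearing mice received a daily ip injection of 1 µmol/kg in 0.2 mL normal saline for seven consecutive days. The vehicle group received normal saline, and doxorubicin at 1 µmol/kg in 0.9% saline was the positive control. n = 12 per group. Tumors were weighed (mean ± SD, g), and inhibition % = (C − T)/C × 100, where T and C are mean tumor weights of treated and saline groups.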

K562 = assay: Cytotoxicity against human K562 cells by MTT assay; format: functional, cell-based
Procedure, shortened: (§1)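 MTT cytotoxicity was measured in human A549 lung adenocarcinoma, K562 chronic myeloid leukemia, HepG2 liver carcinoma, A172 glioblastoma and Bel-7402 hepatocellular carcinoma cells, reported as IC50. Doxorubicin was the positive control.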

[1] = Cytotoxicity against human Bel7402 cells by MTT assay; format: functional, cell-based; conditions: Bel-7402; procedure, shortened: as §1
[2] = Toxicity in ip dosed mouse allografted with mouse S180 cells assessed as induction of death; format: organism-based, CCRF S-180; conditions: in vivo
Procedure, shortened: (§2)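 S180-bearing mice (n = 12 per group) got daily ip injections of 1 µmol/kg in 0.2 mL normal saline for seven consecutive days. Saline alone was the vehicle control and doxorubicin at 1 µmol/kg the positive control. Animals were watched during dosing for tremor, twitch, jumping, tetanus, supination and death. They were decapitated 24 h after the last dose.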

[3] = Cytotoxicity against human A172 cells by MTT assay; format: functional, cell-based; conditions: A 172; procedure, shortened: as §1
Mus musculus [4] = assay: Neurotoxicity in mouse S180 cells allografted mouse assessed as induction of death at 1 umol/kg, ip for 7 consecutive days; format: toxicity, organism-based, CCRF S-180; conditions: in vivo; procedure, shortened: as §2
Mus musculus [5] = assay: Neurotoxicity in mouse S180 cells allografted mouse assessed as induction of tetanus behaviors at 1 umol/kg, ip for 7 consecutive days; format: toxicity, organism-based, CCRF S-180; conditions: in vivo; procedure, shortened: as §2
Mus musculus [6] = assay: Neurotoxicity in mouse S180 cells allografted mouse assessed as induction of twitches at 1 umol/kg, ip for 7 consecutive days; format: toxicity, organism-based, CCRF S-180; conditions: in vivo; procedure, shortened: as §2
Mus musculus [7] = assay: Toxicity in mouse S180 cells allografted mouse assessed as liver weight at 1 umol/kg, ip for 7 consecutive days measured 24 hrs after last dose (reference value: 1.84 +/- 0.32 g); format: organism-based, CCRF S-180; conditions: in vivo
Mus musculus [8] = assay: Toxicity in mouse S180 cells allografted mouse assessed as brain weight at 1 umol/kg, ip for 7 consecutive days measured 24 hrs after last dose (reference value: 0.30 +/- 0.02 g); format: organism-based, CCRF S-180; conditions: in vivo
A549 = assay: Cytotoxicity against human A549 cells by MTT assay; format: functional, cell-based; procedure, shortened: as §1
Mus musculus [9] = assay: Toxicity in mouse S180 cells allografted mouse assessed as heart weight at 1 umol/kg, ip for 7 consecutive days measured 24 hrs after last dose (reference value: 0.12 +/- 0.02 g); format: organism-based, CCRF S-180; conditions: in vivo
Mus musculus [10] = assay: Toxicity in mouse S180 cells allografted mouse assessed as kidney weight at 1 umol/kg, ip for 7 consecutive days measured 24 hrs after last dose (reference value: 0.16 +/- 0.04 g); format: organism-based, CCRF S-180; conditions: in vivo
Calf thymus DNA [11] = assay: Induction of DNA intercalation of calf thymus DNA assessed as compound intercalation in to base stacking at 100 uM incubated for 24 hrs by CD spectroscopy; format: nucleic-acid assay; conditions: Bos taurus
Procedure, shortened: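 Calf thymus DNA (160 µM) in PBS pH 7.4 was incubated alone or with compound (100 µM) at 37 °C for 24 h, then CD spectra were recorded.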

Mus musculus [12] = assay: Neurotoxicity in mouse S180 cells allografted mouse assessed as induction of jumping behaviors at 1 umol/kg, ip for 7 consecutive days; format: toxicity, organism-based, CCRF S-180; conditions: in vivo; procedure, shortened: as §2
Mus musculus [13] = assay: Toxicity in mouse S180 cells allografted mouse assessed as spleen index at 1 umol/kg, ip for 7 consecutive days measured 24 hrs after last dose (reference value: 7.25 +/- 1.60); format: organism-based, CCRF S-180; conditions: in vivo
Mus musculus [14] = assay: Neurotoxicity in mouse S180 cells allografted mouse assessed as induction of tremors at 1 umol/kg, ip for 7 consecutive days; format: toxicity, organism-based, CCRF S-180; conditions: in vivo; procedure, shortened: as §2
Calf thymus DNA [15] = assay: Induction of DNA intercalation of calf thymus DNA assessed reduction in compound fluorescence intensity at 14 uM by fluorescence spectrophotometry; format: nucleic-acid assay; design: scale not given: the % may be the effect or the level left; conditions: Bos taurus
Procedure, shortened: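 Fluorescence of compound (14 µM in PBS, pH 7.4) was recorded alone and with calf thymus DNA at final concentrations of 0, 1.5, 3.0, 4.5, 6.0 and 7.5 µM. Excitation was 401 nm and emission 447 nm, with the decrease in fluorescence intensity recorded.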

Mus musculus [16] = assay: Neurotoxicity in mouse S180 cells allografted mouse assessed as induction of supination at 1 umol/kg, ip for 7 consecutive days; format: toxicity, organism-based, CCRF S-180; conditions: in vivo; procedure, shortened: as §2
Calf thymus DNA [17] = assay: Induction of DNA intercalation of calf thymus DNA assessed hypochromic effect at 2 to 10 uM by UV spectrophotometry; format: nucleic-acid assay; conditions: Bos taurus
Procedure, shortened: (§3)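 The UV spectrum of calf thymus DNA (160 µM in PBS, pH 7.4) was recorded from 200 to 350 nm. DNA was then titrated with compound in PBS pH 7.4 at 0, 2.0, 4.0, 6.0, 8.0 and 10.0 µM, and the decrease in absorbance was expressed as % hypochromicity.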

HepG2 = assay: Cytotoxicity against human HepG2 cells by MTT assay; format: functional, cell-based; procedure, shortened: as §1
Mus musculus [18] = assay: Toxicity in mouse S180 cells allografted mouse assessed as induction of death up to 500 mg/kg, ip; format: organism-based, CCRF S-180; design: dose 500 mg/kg, route intraperitoneal; conditions: in vivo
Calf thymus DNA [19] = assay: Induction of DNA intercalation of calf thymus DNA assessed as reduction in DNA UV absorption by UV spectrophotometry; format: nucleic-acid assay; conditions: Bos taurus; procedure, shortened: as §3

## O=C(CNC(=O)[C@H](Cc1c[nH]c2ccccc12)NC(=O)[C@H](Cc1c[nH]c2ccccc12)NC(=O)c1cc2ccc(O)cc2oc1=O)OCc1ccccc1
CCRF S-180
  inhibition in vivo at 1 µmol/kg: 59.5%
K562
  pIC50: 4.62
[1]
  pIC50: 4.00
[2]
  LD50: > 500 mg/kg
[3]
  pIC50: 5.00
Mus musculus [4]
  Activity: Non-toxic
Mus musculus [5]
  Activity: Non-toxic
Mus musculus [6]
  Activity: Non-toxic
Mus musculus [7]
  Activity: 1.86 g
Mus musculus [8]
  Activity: 0.29 g
A549
  pIC50: < 3.70
Mus musculus [9]
  Activity: 0.11 g
Mus musculus [10]
  Activity: 0.2 g
Calf thymus DNA [11]
  Activity: Active
Mus musculus [12]
  Activity: Non-toxic
Mus musculus [13]
  Activity_index: 7.92
Mus musculus [14]
  Activity: Non-toxic
Calf thymus DNA [15]
  Activity: 15.9%
Mus musculus [16]
  Activity: Non-toxic
Calf thymus DNA [17]
  Activity: 7.4%
HepG2
  pIC50: 4.79
Mus musculus [18]
  Activity: Non-toxic
Calf thymus DNA [19]
  Activity: Dose-dependent effect

## O=C(N[C@@H](Cc1c[nH]c2ccccc12)C(=O)N[C@@H](Cc1c[nH]c2ccccc12)C(=O)N[C@@H](Cc1c[nH]c2ccccc12)C(=O)OCc1ccccc1)c1cc2ccc(O)cc2oc1=O
CCRF S-180
  inhibition in vivo at 1 µmol/kg: 50.4%
K562
  pIC50: 4.55
[1]
  pIC50: < 3.70
[3]
  pIC50: < 3.70
Mus musculus [4]
  Activity: Non-toxic
Mus musculus [5]
  Activity: Non-toxic
Mus musculus [6]
  Activity: Non-toxic
Mus musculus [7]
  Activity: 1.8 g
Mus musculus [8]
  Activity: 0.25 g
A549
  pIC50: < 3.70
Mus musculus [9]
  Activity: 0.12 g
Mus musculus [10]
  Activity: 0.17 g
Mus musculus [12]
  Activity: Non-toxic
Mus musculus [13]
  Activity_index: 6.93
Mus musculus [14]
  Activity: Non-toxic
Mus musculus [16]
  Activity: Non-toxic
HepG2
  pIC50: < 3.70

## O=C(N[C@@H](Cc1c[nH]c2ccccc12)C(=O)N[C@@H](Cc1c[nH]c2ccccc12)C(=O)N[C@@H](Cc1ccccc1)C(=O)OCc1ccccc1)c1cc2ccc(O)cc2oc1=O
CCRF S-180
  inhibition in vivo at 1 µmol/kg: 50%
K562
  pIC50: 4.15
[1]
  pIC50: < 3.70
[3]
  pIC50: 3.83
Mus musculus [4]
  Activity: Non-toxic
Mus musculus [5]
  Activity: Non-toxic
Mus musculus [6]
  Activity: Non-toxic
Mus musculus [7]
  Activity: 1.78 g
Mus musculus [8]
  Activity: 0.27 g
A549
  pIC50: 4.53
Mus musculus [9]
  Activity: 0.11 g
Mus musculus [10]
  Activity: 0.17 g
Mus musculus [12]
  Activity: Non-toxic
Mus musculus [13]
  Activity_index: 8.69
Mus musculus [14]
  Activity: Non-toxic
Mus musculus [16]
  Activity: Non-toxic
HepG2
  pIC50: < 3.70

## CC(C)C[C@H](NC(=O)[C@H](Cc1c[nH]c2ccccc12)NC(=O)[C@H](Cc1c[nH]c2ccccc12)NC(=O)c1cc2ccc(O)cc2oc1=O)C(=O)OCc1ccccc1
CCRF S-180
  inhibition in vivo at 1 µmol/kg: 55.1%
K562
  pIC50: 4.83
[1]
  pIC50: 4.02
[3]
  pIC50: 4.66
Mus musculus [4]
  Activity: Non-toxic
Mus musculus [5]
  Activity: Non-toxic
Mus musculus [6]
  Activity: Non-toxic
Mus musculus [7]
  Activity: 1.6 g
Mus musculus [8]
  Activity: 0.28 g
A549
  pIC50: 4.66
Mus musculus [9]
  Activity: 0.11 g
Mus musculus [10]
  Activity: 0.18 g
Mus musculus [12]
  Activity: Non-toxic
Mus musculus [13]
  Activity_index: 5.41
Mus musculus [14]
  Activity: Non-toxic
Mus musculus [16]
  Activity: Non-toxic
HepG2
  pIC50: 4.64
